Laboratory results: ChEMBL document CHEMBL1123302, “Antagonists of substance P. Further modifications of substance P antagonists obtained by replacing either positions 7, 9 or 7, 8 and 11 of SP with D-amino acid residues” (J Med Chem, 1986)
Each block holds one molecule with its values, some of them ahead of it.

How the values were obtained:
Substance-P receptor = Substance-P receptor (Rattus norvegicus, UniProt P14600); assay: Histamine releasing activity of Substance P from isolated rat peritoneal mast cells; format: functional
Outline: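 Histamine release from isolated rat peritoneal mast cells, method of Fretwell et al. Dose-response curves were built over a range of concentrations, and EC50 values were calculated from the curves.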

[1] = target: Metabotropic glutamate receptor 3 (Rattus norvegicus) (UniProt P31422); assay: Antagonistic activity against Glutamate receptor in rat spinal cord at concentration of 10 uM.; format: functional, tissue-based
Outline: (§1)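 Neonatal rat spinal cord, hemisected sagittally, superfused at 1 mL/min with oxygenated Krebs-Henseleit medium containing 0.5% urethane at room temperature. Agonists were given in 2-mL doses in the superfusate. Antagonist was superfused continuously for at least 15 min before agonist retesting. Read-out was ventral root depolarization (DC potential, ventral root vs cord body), measured as amplitude and area of response.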

[2] = target: Metabotropic glutamate receptor 3 (Rattus norvegicus) (UniProt P31422); assay: Antagonistic activity against Glutamate receptor in rat spinal cord at concentration of 50 uM.; format: functional, tissue-based; outline: as §1
[3] = target: Substance-P receptor (Cavia porcellus) (UniProt P30547); assay: In vitro inhibition of substance P (6-11) hexapeptide induced contractions of the guinea pig ileum at 5 uM.; format: tissue-based
Outline: (§2)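 Agonist (SP or SP(6-11)-hexapeptide) dose-response curves on a 3-min cycle with 1-min contact, then washout. Dose ratio = agonist EC50 with antagonist / EC50 alone. At least two preparations per compound; ratios below 2 taken as insignificant.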

[4] = target: Substance-P receptor (Cavia porcellus) (UniProt P30547); assay: Antagonistic activity against Substance P receptor in guinea pig ileum at concentration of 1 uM.; format: functional, tissue-based
Outline: (§3)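 Distal ileum from Dunkin-Hartley guinea pigs (300-350 g, both sexes), held in a 5-mL bath of Krebs solution at 37 °C gassed with 95% O2/5% CO2. Agonist dose-response curves ran on a 3-min cycle with 1-min contact, then washout. Dose ratio = agonist EC50 with antagonist / EC50 alone. At least two preparations per compound; ratios below two were taken as insignificant.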

[5] = target: Substance-P receptor (Cavia porcellus) (UniProt P30547); assay: In vitro inhibition of substance P induced contractions of the guinea pig ileum at 5 uM.; format: tissue-based; outline: as §2
[6] = target: Substance-P receptor (Cavia porcellus) (UniProt P30547); assay: Antagonistic activity against Substance P(6-11) receptor in guinea pig ileum at concentration of 1 uM.; format: functional, tissue-based; outline: as §3
[7] = target: Substance-P receptor (Rattus norvegicus) (UniProt P14600); assay: Antagonistic activity against Substance P receptor in rat spinal cord at concentration of 10 uM.
[8] = target: Substance-P receptor (Rattus norvegicus) (UniProt P14600); assay: Antagonistic activity against Substance P receptor in rat spinal cord at concentration of 50 uM.
[9] = tested on: muscarinic acetylcholine receptor (Rattus norvegicus); assay: Antagonistic activity against Carbachol receptor in rat spinal cord at concentration of 10 uM.
[10] = tested on: muscarinic acetylcholine receptor (Rattus norvegicus); assay: Antagonistic activity against Carbachol receptor in rat spinal cord at concentration of 50 uM.
[11] = target: Substance-P receptor (Rattus norvegicus) (UniProt P14600); assay: Antagonistic activity against Substance P(6-11) receptor in rat spinal cord at concentration of 10 uM.
[12] = target: Substance-P receptor (Rattus norvegicus) (UniProt P14600); assay: Antagonistic activity against Substance P(6-11) receptor in rat spinal cord at concentration of 50 uM.
[13] = target: Metabotropic glutamate receptor 3 (Rattus norvegicus) (UniProt P31422); assay: Antagonistic activity against Glutamate receptor in rat spinal cord at concentration of 25 uM.; format: functional, tissue-based; outline: as §1
[14] = target: Substance-P receptor (Cavia porcellus) (UniProt P30547); assay: In vitro inhibition of substance P induced contractions of the guinea pig ileum at 10 uM.; format: tissue-based; outline: as §2
[15] = target: Substance-P receptor (Rattus norvegicus) (UniProt P14600); assay: Antagonistic activity against Substance P receptor in rat spinal cord at concentration of 25 uM.
[16] = target: Substance-P receptor (Rattus norvegicus) (UniProt P14600); assay: Antagonistic activity against Substance P(6-11) receptor in rat spinal cord at concentration of 25 uM.
[17] = target: Metabotropic glutamate receptor 3 (Rattus norvegicus) (UniProt P31422); assay: Antagonistic activity against Glutamate receptor in rat spinal cord at concentration of 5 uM.; format: functional, tissue-based; outline: as §1
[18] = target: Substance-P receptor (Cavia porcellus) (UniProt P30547); assay: In vitro inhibition of substance P (6-11) hexapeptide induced contractions of the guinea pig ileum at 10 uM.; format: tissue-based; outline: as §2

Chain of Metabotropic glutamate receptor 3 (Rattus norvegicus) (P31422 23-879 limits assumed): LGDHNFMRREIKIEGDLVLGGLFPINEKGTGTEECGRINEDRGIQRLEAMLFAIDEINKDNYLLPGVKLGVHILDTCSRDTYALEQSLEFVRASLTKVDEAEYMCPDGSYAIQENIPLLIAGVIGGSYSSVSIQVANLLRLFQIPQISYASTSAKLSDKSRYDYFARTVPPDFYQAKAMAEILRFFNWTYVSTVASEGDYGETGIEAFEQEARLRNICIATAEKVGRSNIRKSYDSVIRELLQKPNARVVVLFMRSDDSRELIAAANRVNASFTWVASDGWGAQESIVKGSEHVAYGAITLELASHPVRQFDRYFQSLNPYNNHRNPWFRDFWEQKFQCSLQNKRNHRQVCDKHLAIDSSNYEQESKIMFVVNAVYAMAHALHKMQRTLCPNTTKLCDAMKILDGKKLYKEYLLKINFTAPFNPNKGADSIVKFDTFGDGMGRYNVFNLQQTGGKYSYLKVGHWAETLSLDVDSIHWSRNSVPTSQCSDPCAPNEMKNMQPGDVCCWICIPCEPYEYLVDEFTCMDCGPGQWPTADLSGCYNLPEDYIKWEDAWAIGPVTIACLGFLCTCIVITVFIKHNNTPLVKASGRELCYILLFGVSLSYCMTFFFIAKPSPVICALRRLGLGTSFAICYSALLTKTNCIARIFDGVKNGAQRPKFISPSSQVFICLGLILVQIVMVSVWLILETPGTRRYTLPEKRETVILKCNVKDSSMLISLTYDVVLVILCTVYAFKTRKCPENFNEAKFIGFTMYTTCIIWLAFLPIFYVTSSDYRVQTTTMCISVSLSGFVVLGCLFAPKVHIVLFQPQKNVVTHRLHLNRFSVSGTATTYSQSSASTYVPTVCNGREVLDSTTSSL
Chain of Substance-P receptor (Cavia porcellus) (P30547 whole entry): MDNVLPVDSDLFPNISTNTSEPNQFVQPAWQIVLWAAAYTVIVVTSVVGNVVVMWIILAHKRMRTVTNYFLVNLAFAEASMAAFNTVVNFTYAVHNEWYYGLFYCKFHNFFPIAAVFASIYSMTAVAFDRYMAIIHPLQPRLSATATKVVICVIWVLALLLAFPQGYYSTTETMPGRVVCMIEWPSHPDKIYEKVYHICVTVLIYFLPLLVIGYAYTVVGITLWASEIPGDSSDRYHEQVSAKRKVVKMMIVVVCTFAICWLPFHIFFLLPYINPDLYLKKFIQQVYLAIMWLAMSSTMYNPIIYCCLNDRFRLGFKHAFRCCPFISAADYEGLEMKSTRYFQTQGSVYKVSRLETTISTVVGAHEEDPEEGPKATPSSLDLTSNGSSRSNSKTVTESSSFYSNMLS
Chain of Substance-P receptor (Rattus norvegicus) (P14600 whole entry, looked up): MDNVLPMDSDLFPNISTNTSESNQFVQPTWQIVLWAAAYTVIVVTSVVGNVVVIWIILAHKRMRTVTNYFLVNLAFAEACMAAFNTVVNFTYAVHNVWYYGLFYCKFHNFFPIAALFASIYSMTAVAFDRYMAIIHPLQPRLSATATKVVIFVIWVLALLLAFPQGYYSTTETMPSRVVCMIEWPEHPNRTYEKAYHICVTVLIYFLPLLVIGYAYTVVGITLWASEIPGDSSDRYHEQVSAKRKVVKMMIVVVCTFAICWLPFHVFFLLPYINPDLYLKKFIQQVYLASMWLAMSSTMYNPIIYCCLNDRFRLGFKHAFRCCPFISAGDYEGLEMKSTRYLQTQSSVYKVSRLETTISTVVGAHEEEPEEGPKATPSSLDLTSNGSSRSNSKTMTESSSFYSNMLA
Chain of Substance-P receptor (P14600 whole entry): as the sequence (P14600 whole entry, looked up) above

SMILES: COC(=O)[C@@H](CCSC)NC(=O)[C@H](CC(C)C)SCCNC(=O)[C@@H](Cc1ccccc1)NC(=O)[C@@H](Cc1ccccc1)NC(=O)[C@H](CCC(N)=O)NC(=O)[C@H](CCC(N)=O)NC(=O)[C@H]1CCCN1C(=O)[C@H](CCCCNC(=O)OCc1ccccc1)NC(=O)[C@H]1CCCN1C(=O)[C@H](CCCNC(=N)N)NC(=O)OCc1ccccc1
- IC50 (Substance-P receptor): 33 µM

SMILES: CSCC[C@H](NC(=O)[C@H](CC(C)C)NC(=O)[C@@H](Cc1c[nH]c2ccccc12)NC(=O)[C@H](Cc1ccccc1)NC(=O)[C@@H](Cc1ccccc1)NC(=O)[C@H](CCCNC(=N)N)NC(=O)[C@H](CC(N)=O)NC(=O)[C@@H]1CCCN1C(=O)[C@H](CCCCNC(=O)OCc1ccccc1)NC(=O)[C@H]1CCCN1C(=O)[C@H](CCCNC(=N)N)NC(=O)OCc1ccccc1)C(N)=O
- IC50 (Substance-P receptor): 0.5 µM

SMILES: COC(=O)[C@@H](CCSC)NC(=O)[C@H](CC(C)C)NC(=O)CNC(=O)[C@@H](Cc1c[nH]c2ccccc12)NC(=O)[C@@H](Cc1c[nH]c2ccccc12)NC(=O)[C@H](CCC(N)=O)NC(=O)[C@H](CCC(N)=O)NC(=O)[C@@H]1CCCN1C(=O)[C@H](CCCCNC(=O)OCc1ccccc1)NC(=O)[C@@H]1CCCN1C(=O)[C@H](CCCN=C(N)N)NC(=O)OCc1ccccc1
- Change in amplitude response [1]: -3%
- Change in amplitude response [13]: -13%
- Activity [14]: 10.5 dose ratio
- Change in amplitude response [7]: 19%
- Change in amplitude response [15]: 18%
- Change in amplitude response [9]: -6%
- Change in amplitude response [10]: -24%
- Change in amplitude response [11]: -33%
- Change in amplitude response [16]: -77%
- Change in amplitude response [12]: -75%

SMILES: COC(=O)[C@@H](CCSC)NC(=O)[C@H](CC(C)C)SCCNC(=O)[C@@H](Cc1ccccc1)NC(=O)[C@H](Cc1ccccc1)NC(=O)[C@H](CCC(N)=O)NC(=O)[C@H](CCC(N)=O)NC(=O)[C@H]1CCCN1C(=O)[C@H](CCCCNC(=O)OCc1ccccc1)NC(=O)[C@H]1CCCN1C(=O)[C@H](CCCN=C(N)N)NC(=O)OCc1ccccc1
- Change in amplitude response [2]: -5%
- Change in amplitude response [17]: 5%
- Activity [3]: 21.6 dose ratio
- Activity [14]: 15.2 dose ratio
- Activity [5]: 4.5 dose ratio
- Activity [18]: 49.3 dose ratio

The remaining molecules from weak to strong by IC50 (Substance-P receptor), led by results:

- Change in amplitude response [1]: -3%
- Change in amplitude response [2]: 11%
- IC50 (Substance-P receptor): 500 µM
- Activity [3]: 16 dose ratio
- Activity [4]: < 2 dose ratio
- Activity [5]: 2.1 dose ratio
- Activity [6]: 4.4 dose ratio
- Change in amplitude response [7]: 15%
- Change in amplitude response [8]: -17%
- Change in amplitude response [9]: -26%
- Change in amplitude response [10]: -40%
- Change in amplitude response [11]: -56%
- Change in amplitude response [12]: -79%
SMILES: COC(=O)[C@H](CCSC)NC(=O)[C@H](CC(C)C)NC(=O)[C@@H](Cc1c[nH]c2ccccc12)NC(=O)[C@H](Cc1ccccc1)NC(=O)[C@@H](Cc1ccccc1)NC(=O)[C@H](CCCN=C(N)N)NC(=O)[C@H](CC(N)=O)NC(=O)OC(C)(C)C

- IC50 (Substance-P receptor): 25 µM
SMILES: COC(=O)[C@@H](CCSC)NC(=O)[C@@H](CC(C)C)SCCNC(=O)[C@@H](Cc1ccccc1)NC(=O)[C@@H](Cc1ccccc1)NC(=O)[C@H](CCC(N)=O)NC(=O)[C@H](CCC(N)=O)NC(=O)[C@H]1CCCN1C(=O)[C@H](CCCCNC(=O)OCc1ccccc1)NC(=O)[C@H]1CCCN1C(=O)[C@H](CCCN=C(N)N)NC(=O)OCc1ccccc1

- IC50 (Substance-P receptor): 4 µM
SMILES: CSCCC(NC(=O)C(CC(C)C)NC(=O)[C@@H](Cc1c[nH]c2ccccc12)NC(=O)[C@H](Cc1ccccc1)NC(=O)[C@@H](Cc1c[nH]c2ccccc12)NC(=O)[C@H](CCC(N)=O)NC(=O)[C@H](CCC(N)=O)NC(=O)[C@@H]1CCCN1C(=O)[C@H](CCCCN)NC(=O)[C@H]1CCCN1C(=O)[C@@H](N)CCCNC(=N)N)C(N)=O (stereo in doubt)
